PG9 Ab binder: PG9 antibody binding by small molecule. TR-FRET gp120-PG9 antibody binding. inhibition, % at 6.7 µM. 360,000 tested, 0.43% active; in the data active means inhibition above about 8.5%
Rin1 Abl inh: inhibitors of human Rin1-Abl protein interaction; P00519+Q13671; TR-FRET Rin1/Abl binding, biochemical; inhibition, % at 7.35 µM; 360,000 tested, 0.4% active; AID 588664; in the data active means inhibition above about 5%, passing the limit was not always enough
Target sequence (P00519 whole entry, looked up): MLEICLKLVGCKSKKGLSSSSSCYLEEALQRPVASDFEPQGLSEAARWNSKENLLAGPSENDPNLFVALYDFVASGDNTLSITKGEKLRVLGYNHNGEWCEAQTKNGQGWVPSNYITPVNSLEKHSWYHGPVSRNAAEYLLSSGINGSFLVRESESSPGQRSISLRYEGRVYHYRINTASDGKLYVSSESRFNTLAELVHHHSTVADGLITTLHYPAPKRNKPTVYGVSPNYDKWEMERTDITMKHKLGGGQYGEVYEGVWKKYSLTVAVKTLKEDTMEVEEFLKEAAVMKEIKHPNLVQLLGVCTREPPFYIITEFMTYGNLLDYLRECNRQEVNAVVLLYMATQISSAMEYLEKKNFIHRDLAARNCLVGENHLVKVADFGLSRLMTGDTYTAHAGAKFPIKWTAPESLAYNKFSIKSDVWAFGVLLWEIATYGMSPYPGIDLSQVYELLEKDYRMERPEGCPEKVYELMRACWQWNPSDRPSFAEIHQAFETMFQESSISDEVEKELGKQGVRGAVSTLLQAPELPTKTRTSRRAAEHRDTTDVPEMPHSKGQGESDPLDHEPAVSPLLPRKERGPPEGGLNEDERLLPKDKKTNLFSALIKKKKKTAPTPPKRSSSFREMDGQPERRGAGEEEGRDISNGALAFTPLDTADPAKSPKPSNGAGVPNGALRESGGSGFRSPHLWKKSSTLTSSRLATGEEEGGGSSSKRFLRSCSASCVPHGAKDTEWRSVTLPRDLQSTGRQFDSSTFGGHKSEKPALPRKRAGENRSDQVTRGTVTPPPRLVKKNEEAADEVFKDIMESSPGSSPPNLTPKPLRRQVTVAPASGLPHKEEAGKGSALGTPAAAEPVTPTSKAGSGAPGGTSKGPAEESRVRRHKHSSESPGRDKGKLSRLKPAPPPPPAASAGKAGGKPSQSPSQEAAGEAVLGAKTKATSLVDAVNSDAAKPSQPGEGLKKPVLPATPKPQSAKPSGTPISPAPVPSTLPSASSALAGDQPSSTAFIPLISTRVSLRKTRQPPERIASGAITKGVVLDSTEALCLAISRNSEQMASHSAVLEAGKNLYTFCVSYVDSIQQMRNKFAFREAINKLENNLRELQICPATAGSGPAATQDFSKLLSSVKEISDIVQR
Target sequence (Q13671 whole entry, looked up): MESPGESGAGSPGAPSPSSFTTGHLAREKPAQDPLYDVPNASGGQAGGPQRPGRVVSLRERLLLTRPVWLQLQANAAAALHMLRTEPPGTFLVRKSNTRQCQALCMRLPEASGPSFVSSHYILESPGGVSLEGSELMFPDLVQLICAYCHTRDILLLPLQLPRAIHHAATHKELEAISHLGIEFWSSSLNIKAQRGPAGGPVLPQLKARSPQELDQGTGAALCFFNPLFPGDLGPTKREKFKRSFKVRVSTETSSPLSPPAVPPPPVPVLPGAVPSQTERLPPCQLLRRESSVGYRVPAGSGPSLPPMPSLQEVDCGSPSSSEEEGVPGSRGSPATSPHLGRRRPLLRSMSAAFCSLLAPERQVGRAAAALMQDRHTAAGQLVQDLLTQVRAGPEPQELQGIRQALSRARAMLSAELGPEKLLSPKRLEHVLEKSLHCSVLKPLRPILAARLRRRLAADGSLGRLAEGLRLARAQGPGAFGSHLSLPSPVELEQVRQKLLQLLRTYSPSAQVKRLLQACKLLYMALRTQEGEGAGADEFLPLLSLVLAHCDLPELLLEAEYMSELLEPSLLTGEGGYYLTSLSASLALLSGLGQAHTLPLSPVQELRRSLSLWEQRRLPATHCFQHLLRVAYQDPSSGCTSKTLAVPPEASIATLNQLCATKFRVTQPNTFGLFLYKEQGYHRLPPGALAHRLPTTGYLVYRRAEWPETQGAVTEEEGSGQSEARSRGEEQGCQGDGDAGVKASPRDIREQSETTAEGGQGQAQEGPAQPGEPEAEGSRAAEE
Tb MetRS inh: blocks T. brucei methionyl-tRNA synthetase activity; 360,000 tested, 0.4% active; inhibition, % at 11.9 µM; purified T. brucei MetRS, ATP depletion, Kinase-Glo luminescence; AID 624268;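 active means inhibition above a per-plate cutoff of the control wells' mean inhibition plus 3 SD, cut at about 5.5% in these data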;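 further: 0% = DMSO wells median and 100% = median of wells with control inhibitor compound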
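System: purified T. brucei MetRS enzyme / Detection: Kinase-Glo luciferase luminescence reporting remaining unconsumed ATP / Medium: HEPES buffer with MgCl2, KCl, DTT, spermine, BSA, pyrophosphatase / Replication: singlicate, one well per compound / Evaluation: percent inhibition relative to median high and low control wells / Schedule: 2 h aminoacylation at 25 °C after 15 min preincubation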
NR1D1 modulator: modulators of human Rev-erb alpha DNA binding. P20393. Rev-erbα–FITC-DNA binding, fluorescence polarization, 90 min. activity, % at 10 µM. 370,000 tested, 0.79% active;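 active means activity above about 14%, limit read from the data; passing the limit was not always enough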;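 further: 0% = DMSO wells with 35 nM protein and 100% = DMSO wells with 750 nM protein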
Rev-erbA confirm: Rev-erb alpha (human) modulation, hit confirmation | Rev-erb alpha FITC-DNA binding, fluorescence polarization, 90 min | shares compounds with NR1D1 modulator | activation, % at 25 µM | 3,000 tested, 61% active;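 active means activation at or above a set limit, or at least 3 SD above the negative control mean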;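 further: 0% = 35 nM protein with DMSO and 100% = 750 nM protein high control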
RORg counter: affects RORgamma DNA binding in a Rev-erb alpha counter-screen; shares compounds with NR1D1 modulator; purified RORgamma protein-FITC-DNA binding, fluorescence polarization; IC50, µM; 910 tested, 8% active; AID 1259320;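 active means Compounds whose fitted half-maximal concentration for disrupting protein-DNA binding is below 10 micromolar; the record names Rev-erb in its text, so the target is in doubt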
* marks the source's active call; other numbers are inactive results; i = inactive; nt = not tested or not shown; ! = not confirmed by another sample. Most compounds without a hit are left out; they make up all but 1.8% or so of the library.

SMILES	PG9 Ab binder	Rin1 Abl inh	Tb MetRS inh	NR1D1 modulator	Rev-erbA confirm	others
COc1ccc2oc(C(=O)OCC(=O)/C(C#N)=C(\C)N)c(C)c2c1	0	-1	-1	20*	14
Cc1cc2c(s1)c1cnn(Cc3ccc(F)cc3F)c(=O)c1n2C	nt	nt	nt	18	nt
CCC(C)(C)c1ccc(OCCCC[n+]2cccc(C)c2C)c(C(C)(C)CC)c1	-1	-1	-1	42*	43*
CC(=O)[C@H]1CCC2C3C[C@H](C)C4=CC(=O)CC[C@]4(C)C3[C@@H](O)C[C@@]21C (some centres not stated)	nt	nt	nt	-2	nt
COCCCNC(=O)C[C@H]1C[C@@]2(C(=O)OC)C(=C[C@H](C(C)C)O[C@@H]2C2CC2)N(Cc2ccccc2)C1=O	0	nt	nt	-5	nt
CCCCc1nc2sc3c(SCCN(C)C)ncnc3c2c2c1CCC2	0	-147	-1	31*	47*	RORg counter=>40
CC(COc1ccccc1)NC(C)[C@H](O)c1ccc(O)cc1 (some centres not stated)	nt	nt	nt	4	nt
COCCN1Cc2cc(C(=O)OC)c3c(c2C1=O)c1cc(OC)ccc1n3S(=O)(=O)c1ccc(F)cc1	1	nt	nt	-7	nt
O=C(COc1ccc2ccccc2c1Br)NC(=S)Nc1cccc(CO)c1	-2	-19	0	24*	21*
N#Cc1cccc(NC(=O)COC(=O)c2ccccc2Sc2ccccc2C#N)c1	-2	-1	0	37*	21*
CN(CCc1nc2ccccc2[nH]1)Cc1nc(CC2CC2)no1	-1	-2	1	-2	nt
NC(=O)C1CCCN(C(=O)CNC(=O)C23CC4CC(CC(C4)C2)C3)C1 (configuration not stated)	-1	2	0	0	nt
CC(C)Nc1nc(NC(C)C)nc(N(C#N)CCOc2ccc(Cl)cc2Cl)n1	-1	0	-1	-5	nt
COC(=O)C1=C(C)NC(=O)CC1c1cccc(Cl)c1Cl (configuration not stated)	-1	-2	-1	-2	nt
CC1CCN(c2ccc3c(c2)S(=O)(=O)c2cccc(C(=O)NC[C@@H]4CCCO4)c2C3=O)CC1	-2	-7	0	18*	5
O=C(NCCc1ccc(F)cc1)c1ccc(Sc2ccccc2Cl)c([N+](=O)[O-])c1	nt	nt	nt	-5	nt
O=C(O)CSc1ncnc2c1oc1ccccc12	0	-485	-1	1	nt
Fc1ccc(Nc2nc(-c3ccncc3)nc3ccccc23)cc1	3	-1	-1	17	nt
CS(=O)(=O)c1ccc2nc(NC(=O)CCS(=O)(=O)c3ccccc3)sc2c1	0	2	0	10	nt
COc1nc(N)nc(NC(=O)c2cccs2)c1N=O	-24	1	-1	2	nt
Cc1cc(Br)c2nc(-c3ccccc3)c(Cc3cccc(Cl)c3)n2c1	8	nt	0	27*	15*
COc1ccc(NC(=O)C2CCCN(S(=O)(=O)c3ccc4[nH]c(=O)ccc4c3)C2)cc1OC (configuration not stated)	7	-2	0	23*	0
COc1cc(C)c(Cl)cc1S(=O)(=O)n1cnc(C)c1	1	-2	0	5	nt
CSc1ncccc1C(=O)OCC(=O)c1ccccc1	-1	-2	-1	-1	nt
COc1ccc2c(Cl)c(-c3nnc(SCC(=O)c4ccccc4)n3C)sc2c1	1	1	0	95*	117*	RORg counter=i
SMILES	PG9 Ab binder	Rin1 Abl inh	Tb MetRS inh	NR1D1 modulator	Rev-erbA confirm	others
CC1NC(=O)c2cc3ccccc3cc2-n2c1nc1cc(Cl)ccc1c2=O (configuration not stated)	-1	2	-2	16*	0
CCC(C)(C)C1CCc2c(sc(NC(=O)c3cccs3)c2C(N)=O)C1 (configuration not stated)	-1	-2	0	29*	16
O=C(Nc1ccon1)c1sc2cc(Cl)ccc2c1Cl	-2	-11	0	25*	15
COC(=O)Cn1cnc2c(cnn2-c2ccc(OC)cc2)c1=O	-1	0	0	-3	nt
C[C@H]1[C@@H](OC(=O)NC2CCCCC2)CC[C@@]23CCCN2C(=O)CCC[C@@H]13	nt	nt	nt	3	nt
CCCCN(C(=O)c1ccc(N(C)S(=O)(=O)c2ccc(C)cc2)cc1)c1c(N)n(CCCC)c(=O)[nH]c1=O	1	-1	0	-7	nt
CC(=O)Nc1ccc(Nc2c3c4c(cccc4n(C)c2=O)C(=O)c2ccccc2-3)cc1	-7	-6	-1	33*	31*	RORg counter=>40
Cn1nc(C(C)(C)C)cc1NC(=O)C1(C)CCN1C(=O)c1ccccc1CCc1ccccc1 (configuration not stated)	-1	4	0	20*	-1
FC(F)(F)c1ccc(N2CCN(c3ncnc4c3nnn4Cc3ccccc3)CC2)nc1	0	0	0	21*	3
Cc1sc(NC(=O)c2cccc(N3C(=O)CCC3=O)c2)nc1-c1ccccc1	0	-3	0	-3	nt
O=C(Nc1ccc(-c2nc3cc(Cl)ccc3c(=O)o2)cc1)c1ccco1	0	2	-1	27*	0
CCCCCCCCCCCCCCCC[n+]1ccccc1	-1	-1	-1	25*!	-3
CCC(=O)Nc1ccc2c(c1)C(=O)N(C)[C@@H]1CC[C@@H](CC(=O)NCCN3CCCCC3)O[C@H]1CO2	nt	nt	nt	5	nt
NC(=O)Nc1ccc(C(=O)OCC(=O)c2c[nH]c3ccccc23)cc1	-1	-3	0	1	nt
O=C(NCCc1ccccc1F)C1CCC(=O)N(Cc2ccccc2F)C1 (configuration not stated)	0	2	0	-2	nt
CCOC(=O)C1=C(c2ccccc2)O/C(=C(\C(=O)OC)C(F)(F)F)S1	-3	1	0	25*	18*
CCC(=O)c1ccc(N2CCN(S(=O)(=O)c3ccccc3)CC2)c(F)c1	-3	2	0	23*	46*	RORg counter=>40
C#CCOCCOCCOCCNc1nc(N2CCOCC2)nc(N2CCN(C(=O)CCCCCCCCCCNC(=O)[C@H]([C@@H](C)CC)n3cc(CCCCN=C(N)N)nn3)CC2)n1	1	4	0	7	nt
CC(C)Cn1c(=O)c(C(=O)Nc2ccccc2S(N)(=O)=O)c(O)c2ccccc21	4	-6	0	56*	29*
CCCCOCCCNC(=O)C[C@@H]1C[C@@]2(C(=O)OCC)CCCC=C2N(Cc2ccc(Cl)cc2Cl)C1=O	-1	nt	-1	-2	nt
Oc1ccccc1-c1nc(NCc2ccccc2)c2ccccc2n1	6	1	-1	97*	77*	RORg counter=>40
N#Cc1cnc2cc(-c3ccccc3)nn2c1N	-2	0	0	27*	32*	RORg counter=>40
O=C(O)C(c1ccccc1)C1CCCCC1O (configuration not stated)	1	2	0	0	nt
